Our source for the metabolised and IC50 values is ChEMBL document CHEMBL3872285, “Discovery of a Potent, Selective, and Orally Available PI3Kδ Inhibitor for the Treatment of Inflammatory Diseases” (ACS Med Chem Lett, 2017).

One may read the IC50 as the concentration needed to halve the response being measured.

Series [1] in a line: Drug metabolism in human liver microsomes assessed as disappearance of parent compound at 5 uM after 30 mins in presence of NADPH by UPLC-MS/MS analysis. A general note: Microsomes from liver hold many membrane-bound enzymes, among them those of drug oxidation.
Series [2] in a line: Drug metabolism in rat liver microsomes assessed as disappearance of parent compound at 5 uM after 30 mins in presence of NADPH by UPLC-MS/MS analysis.
Series [3] concerns the target T1, Phosphatidylinositol 4,5-bisphosphate 3-kinase catalytic subunit delta isoform (Homo sapiens, UniProt O00329).
T1 sequence (O00329 whole entry): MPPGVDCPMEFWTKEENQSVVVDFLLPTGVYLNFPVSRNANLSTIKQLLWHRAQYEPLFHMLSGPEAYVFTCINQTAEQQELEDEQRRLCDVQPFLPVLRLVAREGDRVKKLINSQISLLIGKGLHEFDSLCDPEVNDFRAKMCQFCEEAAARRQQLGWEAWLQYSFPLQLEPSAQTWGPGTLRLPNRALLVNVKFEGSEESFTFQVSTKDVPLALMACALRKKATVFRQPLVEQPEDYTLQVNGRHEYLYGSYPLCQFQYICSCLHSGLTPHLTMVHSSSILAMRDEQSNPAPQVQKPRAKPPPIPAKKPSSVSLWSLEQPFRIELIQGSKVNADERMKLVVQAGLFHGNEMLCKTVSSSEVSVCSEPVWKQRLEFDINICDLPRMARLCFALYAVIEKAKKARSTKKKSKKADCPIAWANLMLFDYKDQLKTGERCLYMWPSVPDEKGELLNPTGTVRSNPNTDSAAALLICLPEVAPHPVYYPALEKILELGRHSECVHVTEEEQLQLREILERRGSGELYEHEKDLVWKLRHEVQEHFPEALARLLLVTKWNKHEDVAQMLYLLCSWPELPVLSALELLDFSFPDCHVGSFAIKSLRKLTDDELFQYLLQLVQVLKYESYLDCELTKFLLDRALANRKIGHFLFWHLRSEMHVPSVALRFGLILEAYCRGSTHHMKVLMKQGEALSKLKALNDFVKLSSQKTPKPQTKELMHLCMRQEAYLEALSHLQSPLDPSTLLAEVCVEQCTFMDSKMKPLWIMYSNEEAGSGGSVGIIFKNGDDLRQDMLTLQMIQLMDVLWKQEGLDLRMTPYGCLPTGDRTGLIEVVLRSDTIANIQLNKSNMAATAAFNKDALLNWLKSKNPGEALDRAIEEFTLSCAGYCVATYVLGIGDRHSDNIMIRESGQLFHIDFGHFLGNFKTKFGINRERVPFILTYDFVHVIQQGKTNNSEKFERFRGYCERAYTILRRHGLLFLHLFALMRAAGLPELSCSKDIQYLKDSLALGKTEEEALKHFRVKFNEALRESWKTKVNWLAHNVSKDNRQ
Description: Inhibition of PI3Kdelta in human THP1 cells assessed as reduction in MCSF-stimulated akt phosphorylation at Thr308 preincubated for 30 mins followed by MCSF stimulation for 3 mins by ELISA. The class given is cell-based, THP-1. In a few lines:
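THP-1 cells exposed to compound for 30 min, then stimulated with MCSF at EC80 for 3 min; lysates assayed by ELISA for pAkt (Thr308).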
(In general: An ELISA detects its analyte on a solid surface through an enzyme-linked reagent.)

Series [4] deals with PI3-kinase p110-delta/p85-alpha (Homo sapiens, UniProt O00329). Description: Inhibition of full length recombinant human N-terminal His6-tagged PI3K p110delta/human p85alpha expressed in baculovirus infected sf21 cells using PIP2 as substrate preincubated for 30 mins followed by substrate addition by HTRF assay.
PI3-kinase p110-delta/p85-alpha, sequence (P27986 whole entry, one chain of several): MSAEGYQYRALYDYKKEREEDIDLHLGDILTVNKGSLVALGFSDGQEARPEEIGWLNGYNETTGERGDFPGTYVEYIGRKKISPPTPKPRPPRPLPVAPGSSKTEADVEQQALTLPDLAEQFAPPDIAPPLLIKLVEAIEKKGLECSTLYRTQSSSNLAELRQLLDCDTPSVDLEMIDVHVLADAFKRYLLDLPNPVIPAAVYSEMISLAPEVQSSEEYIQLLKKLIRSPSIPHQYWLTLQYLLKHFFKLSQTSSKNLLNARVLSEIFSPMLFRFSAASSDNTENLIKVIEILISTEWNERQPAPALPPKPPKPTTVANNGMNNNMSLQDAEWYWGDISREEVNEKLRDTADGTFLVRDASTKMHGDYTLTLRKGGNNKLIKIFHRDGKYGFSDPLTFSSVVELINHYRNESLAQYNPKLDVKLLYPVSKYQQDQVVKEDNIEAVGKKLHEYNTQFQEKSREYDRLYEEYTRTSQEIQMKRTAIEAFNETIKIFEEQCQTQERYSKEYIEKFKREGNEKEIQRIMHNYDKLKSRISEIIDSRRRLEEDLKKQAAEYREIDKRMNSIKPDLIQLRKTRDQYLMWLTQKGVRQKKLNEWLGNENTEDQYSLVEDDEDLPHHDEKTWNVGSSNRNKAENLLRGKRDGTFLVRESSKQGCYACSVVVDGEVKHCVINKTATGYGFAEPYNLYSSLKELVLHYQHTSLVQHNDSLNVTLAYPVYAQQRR

Each structure is given as a SMILES string.

Consider `C[C@H](Nc1ncnc2[nH]cnc12)c1nn2cccc2c(=O)n1-c1ccccc1`, for which the metabolised at 0.5 h, 5 µM in series [1] was 30%; in series [2], 18%. For the same compound, the concentration for half-maximal inhibition (IC50) in series [3] is 7 nM; in series [4], 10 nM.

Regarding `C[C@H](Nc1ncnc(N)c1C#N)c1nn2ccnc2c(=O)n1-c1ccccc1`, the metabolised at 0.5 h, 5 µM turned out to be 23% in series [1] and 14% in series [2]. Moreover, the 50% inhibitory concentration (IC50) in series [3] stood at 210 nM; in series [4], 57 nM.

`C[C@H](Nc1cc(N)ncn1)c1nn2cccc2c(=O)n1-c1ccccc1`: the IC50 in series [4] was determined as 1200 nM.

For the compound `CC[C@H](Nc1ncnc(N)c1C#N)c1nn2cccc2c(=O)n1-c1ccccc1`, the metabolised at 0.5 h, 5 µM in series [1] and in series [2] was 32% each time. Also, the IC50 is 18 nM in series [3] and 11 nM in series [4].

For `C[C@H](Nc1ncnc(N)c1C#N)c1nn2ccc(CO)c2c(=O)n1-c1ccccc1`, the figures for the metabolised at 0.5 h, 5 µM in series [1] and in series [2] were 23% and 7%, respectively. Besides, the IC50 in series [3] stood at 35 nM; in series [4], 4.3 nM.

On to `N#Cc1c(N)ncnc1N1CCC[C@H]1c1nn2cccc2c(=O)n1-c1ccccc1`, for which the values for the metabolised at 0.5 h, 5 µM in series [1] and in series [2] were 48% and 46%, respectively. Also, the half-maximal inhibitory concentration (IC50) in series [3] was found to be 6.6 nM; in series [4], 4.6 nM.

As for `C[C@H](Nc1ncnc(N)c1F)c1nn2cccc2c(=O)n1-c1ccccc1`, the IC50 in series [3] came out at 210 nM; in series [4], 73 nM.

`C[C@H](Nc1ncnc(N)c1C#N)c1nn2cc(F)cc2c(=O)n1-c1ccccc1`: the metabolised at 0.5 h, 5 µM in series [1] came to 34%; in series [2] it was 23%. Moreover, the values for the IC50 in series [3] and in series [4] were 51 nM and 17 nM, respectively.

For the compound `C[C@H](Nc1ncnc(N)c1C(F)(F)F)c1nn2cccc2c(=O)n1-c1ccccc1`, the metabolised at 0.5 h, 5 µM was 43% in series [1] and 51% in series [2]. Moreover, the IC50 in series [4] turned out to be 12 nM.

For the compound `C[C@H](Nc1ncnc(N)c1C#N)c1nn2ccc(F)c2c(=O)n1-c1ccccc1`, the metabolised at 0.5 h, 5 µM in series [1] is 13%; in series [2], 9%. The IC50 in series [3] amounted to 3.8 nM; in series [4] it was 1.1 nM.

With `N#Cc1c(N)ncnc1N1CC(F)(F)C[C@H]1c1nn2cccc2c(=O)n1-c1ccccc1`, the results for the metabolised at 0.5 h, 5 µM in series [1] and in series [2] were 35% and 30%, respectively. For the same compound, the IC50 is 370 nM in series [3] and 31 nM in series [4].

Take `C[C@H](Nc1nc(N)nc(N)n1)c1nn2cccc2c(=O)n1-c1ccccc1`: the metabolised at 0.5 h, 5 µM was determined as 33% in series [1] and 25% in series [2]. Further, the figures for the 50% inhibitory concentration (IC50) in series [3] and in series [4] were 76 nM and 91 nM, respectively.

In the case of `Cc1ccn2nc(C(C)n3cnc4c(N)ncnc43)n(-c3ccccc3)c(=O)c12` (stereo not drawn), the IC50 in series [4] came out at 75 nM.

Consider `CC[C@@H](Nc1ncnc2[nH]cnc12)c1nn2cccc2c(=O)n1-c1ccccc1`, for which the metabolised at 0.5 h, 5 µM in series [1] stood at 30%; in series [2], 32%. For the same compound, the IC50 in series [4] was found to be 1800 nM.

`CC[C@H](Nc1ncnc2[nH]cnc12)c1nn2cccc2c(=O)n1-c1ccccc1`: the metabolised at 0.5 h, 5 µM in series [1] worked out at 49%; in series [2] it was 38%. The IC50 in series [4] came out at 25 nM.

`C[C@H](Nc1ccnc2ccnn12)c1nn2cccc2c(=O)n1-c1ccccc1`: the metabolised at 0.5 h, 5 µM turned out to be 86% in series [1] and 100% in series [2]. For the same compound, the IC50 in series [4] was 60 nM.

Consider `Cc1ccccc1-n1c(Cn2cnc3c(N)ncnc32)nn2ccc(C)c2c1=O`, for which the IC50 in series [4] is 110 nM.

Consider `C[C@H](Nc1ncnc(N)c1C#N)c1nn2c(C(F)(F)F)ccc2c(=O)n1-c1ccccc1`, for which the IC50 in series [3] is 380 nM; in series [4], 71 nM.

Take `N#Cc1c(N)ncnc1NC(CC(F)(F)F)c1nn2cccc2c(=O)n1-c1ccccc1` (stereo not drawn): the IC50 in series [3] was found to be 1600 nM; in series [4], 610 nM.

`N#Cc1c(N)ncnc1NC1(c2nn3cccc3c(=O)n2-c2ccccc2)CC1`: the concentration for half-maximal inhibition (IC50) in series [4] is 3400 nM.
